16 molecules from ChEMBL document CHEMBL1137762, “Design, microwave-assisted synthesis and HIV-RT inhibitory activity of 2-(2,6-dihalophenyl)-3-(4,6-dimethyl-5-(un)substituted-pyrimidin-2-yl)thiazolidin-4-ones” (Bioorg Med Chem, 2009) can be followed below.

The target of this test is Human immunodeficiency virus type 1 reverse transcriptase (Human immunodeficiency virus 1, UniProt Q72547). The experiment in a line: Inhibition of HIV1 reverse transcriptase after 1 hr by ELISA. The essentials: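 Commercial colorimetric RT kit; template/primer complex, biotin- and DIG-labelled dNTPs and RT enzyme in lysis buffer, with or without inhibitor, incubated 1 h at 37 °C. Product captured on streptavidin-coated plate, washed, probed with anti-DIG-peroxidase, then ABTS substrate added; absorbance read at 405 nm.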
Background: ELISA stands for enzyme-linked immunosorbent assay.
Usually IC50 stands for the concentration that gives 50% inhibition. With `CCc1c(C)nc(N2C(=O)CSC2c2c(F)cccc2Cl)nc1C` (stereo unspecified), inhibition was half-maximal at 230 nM (IC50). Next, `Cc1nc(N2C(=O)CSC2c2c(Cl)cccc2Cl)nc(C)c1CCC#N` (stereo unspecified): 1020 nM; `Cc1nc(N2C(=O)CSC2c2c(Cl)cccc2Cl)nc(C)c1C` (stereo unspecified): 830 nM. Next, `Cc1nc(N2C(=O)CSC2c2c(F)cccc2Cl)nc(C)c1Br` (stereo unspecified): 1520 nM. Next, `Cc1nc(N2C(=O)CSC2c2c(Cl)cccc2Cl)nc(C)c1Br` (stereo unspecified): 9820 nM; `CCCCCc1c(C)nc(N2C(=O)CSC2c2c(Cl)cccc2Cl)nc1C` (stereo unspecified): 74400 nM; `CCCCCc1c(C)nc(N2C(=O)CSC2c2c(F)cccc2Cl)nc1C` (stereo unspecified): 16200 nM. The molecule `Cc1nc(N2C(=O)CSC2c2c(F)cccc2Cl)nc(C)c1C` (stereo unspecified) had a concentration for half-maximal inhibition (IC50) of 380 nM.

Turning to `CCCc1c(C)nc(N2C(=O)CSC2c2c(Cl)cccc2Cl)nc1C` (stereo unspecified), 770 nM corresponded to half-maximal inhibition (IC50).

Turning to `Cc1nc(N2C(=O)CSC2c2c(F)cccc2Cl)nc(C)c1CCC#N` (stereo unspecified), half-maximal inhibition (IC50) was put at 2010 nM.

The molecule `CCc1c(C)nc(N2C(=O)CSC2c2c(Cl)cccc2Cl)nc1C` (stereo unspecified) gave an IC50 of 260 nM. `C=CCc1c(C)nc(N2C(=O)CSC2c2c(Cl)cccc2Cl)nc1C` (stereo unspecified) yielded an IC50 of 1220 nM. In turn, `CCCCc1c(C)nc(N2C(=O)CSC2c2c(Cl)cccc2Cl)nc1C` (stereo unspecified) registered an IC50 of 4290 nM.

The molecule `C=CCc1c(C)nc(N2C(=O)CSC2c2c(F)cccc2Cl)nc1C` (stereo unspecified) gave an IC50 of 2920 nM. `CCCc1c(C)nc(N2C(=O)CSC2c2c(F)cccc2Cl)nc1C` (stereo unspecified) returned an IC50 of 850 nM. For the molecule `CCCCc1c(C)nc(N2C(=O)CSC2c2c(F)cccc2Cl)nc1C` (stereo unspecified), inhibition was half-maximal at 16000 nM (IC50).
